From ChEMBL document CHEMBL1122607, “Heterocyclic analogues of chlorcyclizine with potent hypolipidemic activity” (J Med Chem, 1984)

Tests used:
Rattus norvegicus [1] = assay: Minimum effective dose (MED) is the dose (mg/kg)that cause significant reduction in serum cholesterol of 30% compared to concurrent controls.; type: functional; design: unit: mg/kg
Procedure, shortened: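 MED was calculated from the log dose/response curve as the dose giving a statistically significant 30% fall in serum cholesterol versus concurrent controls. Measured in the 3-day oral cholesterol-fed rat screen, or in a 2-week test: groups of eight young male Wistar rats on cholesterol/cholic acid-supplemented or normal diet, dosed orally by gavage daily for 14 days, vehicle 0.5% tragacanth mucilage.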

[2] = (§1) The therapeutic safety margin (TSM) is the ratio of the minimum lethal dose (mg/kg)to the MED; type: ADME, organism-based; details: in vivo
Procedure, shortened: (§2)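 Young male Wistar rats, eight per group, on cholesterol/cholic acid-supplemented or normal diet; graded oral gavage doses daily for 14 days; vehicle controls (0.5% tragacanth mucilage). Mortalities recorded to give the minimum lethal daily dose. After overnight fasting, serum cholesterol assayed by autoanalyzer. MED is the dose giving a significant (t test) 30% cholesterol fall, from the log dose/response curve. TSM = minimum lethal dose/MED.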

Rattus norvegicus [3] = assay: Hypolipidemic activity was measured as reduction in rat serum triglyceride after oral administration in male Wistar rats at 3 mg / (kg day); type: functional
Procedure, shortened: (§3)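 Cholesterol-fed rats given the test compound orally by gavage on the last 3 days, with controls receiving vehicle (0.5% tragacanth mucilage). After overnight starvation, rats were killed under CO2 3 h after the last dose and bled by cardiac puncture. Serum cholesterol and triglyceride were measured by autoanalyzer and expressed as percentage reduction from control levels, with Student's t test.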

Rattus norvegicus [4] = assay: Hypolipidemic activity was measured as reduction in rat serum triglyceride after oral administration in male Wistar rats at 1; type: functional; procedure, shortened: as §3
Rattus norvegicus [5] = assay: Hypolipidemic activity was measured as reduction in rat serum cholesterol after oral administration in male Wistar rats at 3 mg / (kg day); type: functional; procedure, shortened: as §3
Rattus norvegicus [6] = assay: Hypolipidemic activity was measured as reduction in rat serum triglyceride after oral administration in male Wistar rats at 10 mg / (kg day); type: functional; procedure, shortened: as §3
Rattus norvegicus [7] = assay: Hypolipidemic activity was measured as reduction in rat serum cholesterol after oral administration in male Wistar rats at 10 mg / (kg day); type: functional; procedure, shortened: as §3
Rattus norvegicus [8] = assay: Hypolipidemic activity was measured as reduction in rat serum cholesterol after oral administration in male Wistar rats at 1 mg / (kg day); type: functional; procedure, shortened: as §3
Rattus norvegicus [9] = assay: Hypolipidemic activity was measured as reduction in rat serum triglyceride after oral administration in male Wistar rats at 30 mg / (kg day); type: functional; procedure, shortened: as §3
Rattus norvegicus [10] = assay: Hypolipidemic activity was measured as reduction in rat serum cholesterol after oral administration in male Wistar rats at 100 mg/(kg day); type: functional; procedure, shortened: as §3
Rattus norvegicus [11] = assay: Hypolipidemic activity was measured as reduction in rat serum cholesterol after oral administration in male Wistar rats at 30 mg / (kg day); type: functional; procedure, shortened: as §3
Rattus norvegicus [12] = assay: Hypolipidemic activity was measured as reduction in rat serum triglyceride after oral administration in male Wistar rats at 100 mg / (kg day); type: functional; procedure, shortened: as §3
Rattus norvegicus [13] = assay: Hypolipidemic activity was measured as reduction in rat serum cholesterol after oral administration in male Wistar rats at 3 mg / (kg day);; type: functional; procedure, shortened: as §3
Rattus norvegicus [14] = assay: Hypolipidemic activity was measured as reduction in rat serum triglyceride after oral administration in male Wistar rats at 1 mg / (kg day); type: functional; procedure, shortened: as §3
Rattus norvegicus [15] = assay: Hypolipidemic activity was measured as reduction in rat serum triglyceride after oral administration in male Wistar rats at 3 mg / (kg day);; type: functional; procedure, shortened: as §3
Rattus norvegicus [16] = assay: Hypolipidemic activity was measured as reduction in rat serum cholesterol after oral administration in male Wistar rats at 100 mg / (kg day); type: functional; procedure, shortened: as §3
Rattus norvegicus [17] = assay: Hypolipidemic activity was measured as reduction in rat serum cholesterol after oral administration in male Wistar rats at 200 mg/(kg day); type: functional; procedure, shortened: as §3
Rattus norvegicus [18] = assay: Hypolipidemic activity was measured as reduction in rat serum triglyceride after oral administration in male Wistar rats at 200 mg / (kg day); type: functional; procedure, shortened: as §3
Rattus norvegicus [19] = assay: Hypolipidemic activity was measured as reduction in rat serum cholesterol after oral administration in male Wistar rats at 50 mg / (kg day); type: functional; procedure, shortened: as §3
Rattus norvegicus [20] = assay: Hypolipidemic activity was measured as reduction in rat serum cholesterol after oral administration in male Wistar rats at 2.5 mg / (kg day); type: functional; procedure, shortened: as §3
Rattus norvegicus [21] = assay: Hypolipidemic activity was measured as reduction in rat serum triglyceride after oral administration in male Wistar rats at 5 mg / (kg day); type: functional; procedure, shortened: as §3
Rattus norvegicus [22] = assay: Hypolipidemic activity was measured as reduction in rat serum triglyceride after oral administration in male Wistar rats at 2.5 mg / (kg day); type: functional; procedure, shortened: as §3
Rattus norvegicus [23] = assay: Hypolipidemic activity was measured as reduction in rat serum cholesterol after oral administration in male Wistar rats at 5 mg / (kg day); type: functional; procedure, shortened: as §3
Rattus norvegicus [24] = assay: Hypolipidemic activity was measured as reduction in rat serum triglyceride after oral administration in male Wistar rats at 50 mg / (kg day); type: functional; procedure, shortened: as §3
Rattus norvegicus [25] = assay: xHypolipidemic activity was measured as reduction in rat serum cholesterol after oral administration in male Wistar rats at 10 mg / (kg day); type: functional; procedure, shortened: as §3
[26] = as §1; type: functional; procedure, shortened: as §2

| Compound | MED (Rattus norvegicus [1]) | therapeutic safety margin (minimum lethal dose / MED) [2] | Reduction (Rattus norvegicus [6]) [%] | Reduction (Rattus norvegicus [7]) [%] | Reduction (Rattus norvegicus [8]) [%] | Reduction (Rattus norvegicus [9]) [%] | Reduction (Rattus norvegicus [10]) [%] | Reduction (Rattus norvegicus [11]) [%] | Reduction (Rattus norvegicus [12]) [%] | also measured |
| --- | --- | --- | --- | --- | --- | --- | --- | --- | --- | --- |
| Cc1noc(C)c1C(c1ccc(C(C)C)cc1)N1CCN(CCO)CC1 (stereo not given) | 2 | 100 | 56 | 76 | 5 | 16 | 84 | 77 | 84 | Reduction (Rattus norvegicus [3]): 29%; Reduction (Rattus norvegicus [4]): 7%; Reduction (Rattus norvegicus [5]): 50% |
| Cc1noc(C)c1C(c1ccc(C(C)C)cc1)N1CCNCC1 (stereo not given) | 1 | 50 | 82 | 76 | 19 | 94 | 86 | 85 | 96 | Reduction (Rattus norvegicus [13]): 72%; Reduction (Rattus norvegicus [14]): 22%; Reduction (Rattus norvegicus [15]): 45% |
| Cc1cc(C(c2ccc(Cl)cc2)N2CCN(C)CC2)sn1 (stereo not given) |  |  |  |  |  |  |  |  | 2 | Reduction (Rattus norvegicus [16]): 15%; Reduction (Rattus norvegicus [17]): 67%; Reduction (Rattus norvegicus [18]): 19% |
| CC(C)c1ccc(C(c2ccns2)N2CCN(C)CC2)cc1 (stereo not given) | 6 | 14 | 63 | 57 |  |  | 86 |  | 81 | Reduction (Rattus norvegicus [19]): 82%; Reduction (Rattus norvegicus [20]): 26%; Reduction (Rattus norvegicus [21]): 29%; Reduction (Rattus norvegicus [22]): 15%; Reduction (Rattus norvegicus [23]): 39%; Reduction (Rattus norvegicus [24]): 67% |
| CCC(C)c1ccc(C(c2cc(C)ns2)N2CCN(C)CC2)cc1 (stereo not given) | 14 | 20 | 15 |  |  | 55 | 72 | 67 | 87 | Reduction (Rattus norvegicus [25]): 19% |
| CN1CCN(C(c2ccccc2)c2ccccc2)CC1 [CYCLIZINE] | 30 |  |  |  |  |  |  |  |  | Ratio [26]: 10 |
